# Test results: ChEMBL document CHEMBL1137371, “Pyrazolidine-3,5-diones and 5-hydroxy-1H-pyrazol-3(2H)-ones, inhibitors of UDP-N-acetylenolpyruvyl glucosamine reductase” (J Med Chem, 2006)
# Active and inactive are the calls of the source. The calls are words filed in the database; no cut-off is given here.
# Key:
# [1] = system: Candida albicans; assay: Antibacterial activity against Candida albicans by micro-broth dilution method; format: functional, organism-based
# Summary of the method: (§1)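 Broth microdilution in Mueller-Hinton II medium per NCCLS recommendations. Inoculum 5 × 10⁵ cfu/mL, compound range 0.06-128 µg/mL. MIC read after 18 h at 35 °C in ambient air.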
# [2] = system: Staphylococcus aureus; assay: Antibacterial activity against methicillin resistant Staphylococcus aureus GC 1131 by micro-broth dilution method; format: functional
# [3] = system: Streptococcus pneumoniae; assay: Antibacterial activity against Streptococcus pneumoniae in presence of 4% bovine serum albumin; format: functional
# [4] = system: Enterococcus faecalis; assay: Antibacterial activity against vancomycin resistant Enterococcus faecalis GC 2242 by microbroth dilution method; format: functional
# [5] = system: Streptococcus pneumoniae; assay: Antibacterial activity against penicillin resistant Streptococcus pneumoniae GC 1894 by microbroth dilution method; format: functional
# [6] = system: Escherichia coli; assay: Antibacterial activity against Escherichia coli GC 4560 (imp) by micro-broth dilution method; format: functional; summary of the method: as §1
# [7] = biological target: T1, UDP-N-acetylenolpyruvoylglucosamine reductase (Escherichia coli K-12, UniProt P08373); assay: Inhibition of MurB activity
# T1 sequence (P08373 whole entry): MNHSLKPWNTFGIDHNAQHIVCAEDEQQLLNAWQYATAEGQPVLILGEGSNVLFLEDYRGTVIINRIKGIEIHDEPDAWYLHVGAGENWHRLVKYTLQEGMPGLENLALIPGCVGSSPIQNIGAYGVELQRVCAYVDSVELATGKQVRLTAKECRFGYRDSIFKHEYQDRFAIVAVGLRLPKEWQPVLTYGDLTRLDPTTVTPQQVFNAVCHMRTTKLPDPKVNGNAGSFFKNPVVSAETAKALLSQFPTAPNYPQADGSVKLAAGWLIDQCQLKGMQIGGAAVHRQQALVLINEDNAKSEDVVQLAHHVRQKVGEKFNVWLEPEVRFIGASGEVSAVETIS
# Summary of the method: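 Recombinant E. coli MurB was expressed in BL21(λDE3) and purified. Enzyme (20 nM) was preincubated 20 min with inhibitor at 1.6, 3.2, 6.4, 12.8, 25 and 50 µM. Reaction in 50 mM Tris-HCl pH 8.0 with 10 mM KCl, 50 µM enolpyruvyl UDP-GlcNAc and 100 µM NADPH. NADPH oxidation followed as A340 decrease over 5 min. IC50 from sigmoid Hill fit, mean of three runs.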
# [8] = system: Staphylococcus epidermidis; assay: Inhibition of soluble peptidoglycan biosynthesis in Staphylococcus epidermidis; format: functional, organism-based
# Summary of the method: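 S. epidermidis was grown in BHI to OD600 0.6, washed and concentrated tenfold in cell-wall-enriched medium. Cells incubated with 50 µg/mL chloramphenicol, 100 µg/mL penicillin G, [¹⁴C]-GlcNAc (2.9 µM/40 nCi) and compound at 0-25 µg/mL, 1 h, 37 °C, shaking. Supernatant precipitated with 5% TCA/0.4% BSA, 30 min at 4 °C, then filtered and scintillation counted.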
# [9] = Staphylococcus aureus, GC 1131, read-out: MIC
# [10] = Enterococcus faecalis, GC 2242, read-out: MIC
# [11] = Streptococcus pneumoniae, GC 1894, read-out: MIC
# [12] = Escherichia coli, GC 4560, read-out: MIC
MIC [6] [mg/L],SMILES,Activity [1],"MIC [2, 9] [mg/L]",MIC [3] [mg/L],"MIC [4, 10] [mg/L]","MIC [5, 11] [mg/L]","MIC [6, 12] [mg/L]",IC50 [7] [µM],IC50 [8] [µM],MIC [2] [mg/L],MIC [4] [mg/L],MIC [5] [mg/L]
,O=C(Nc1ccc(Br)cc1)c1c(O)n(-c2ccccc2)n(-c2ccccc2)c1=O,inactive,16,> 128,1,1,> 128,42,,,,
,O=C1CC(=O)N(c2ccccc2)N1c1ccccc1,,,,,,,> 100,,,,
,O=C(Nc1ccccc1)c1c(O)n(-c2ccccc2)n(-c2ccccc2)c1=O,inactive,64,> 128,8,16,> 128,54,,,,
16,O=C(Nc1ccc(C(F)(F)F)cc1)c1c(O)n(-c2ccc(Cl)cc2)n(-c2ccc(Cl)cc2)c1=O,inactive,,,,,,5.9,8.3,,,
,O=C1CC(=O)N(c2ccc(Cl)cc2)N1c1ccc(Cl)cc1,,8,,8,8,16,71.6,,,,
,COc1ccc(CC(=O)c2c(O)n(-c3ccc(Cl)cc3)n(-c3ccc(Cl)cc3)c2=O)cc1,inactive,11.7,> 128,1.4,0.73,> 94,40,,,,
,O=C1CC(=O)N(c2ccc(Cl)c(Cl)c2)N1c1ccc(Cl)c(Cl)c1,,8,,8,4,32,25.1,41,,,
,O=C1CC(=O)N(c2cccc(Cl)c2)N1c1cccc(Cl)c1,,16,,16,8,200,68.5,56,,,
,O=C(c1ccc(-c2ccccc2)cc1)c1c(O)n(-c2ccc(Cl)cc2)n(-c2ccc(Cl)cc2)c1=O,inactive,3.1,> 128,0.39,0.3,> 100,6.1,4.9,,,
,O=C1CC(=O)N(c2ccc(F)cc2)N1c1ccc(F)cc1,,128,,128,64,64,> 87,,,,
,O=C(Nc1ccc(Cl)cc1)c1c(O)n(-c2ccccc2)n(-c2ccccc2)c1=O,inactive,32,> 128,1,0.5,> 128,54,,,,
,O=C(c1ccc(C(F)(F)F)cc1)c1c(O)n(-c2ccc(Cl)cc2)n(-c2ccc(Cl)cc2)c1=O,inactive,8,> 128,,,16,15,,,2,0.5
,O=C(c1cccs1)c1c(O)n(-c2ccc(Cl)cc2)n(-c2ccc(Cl)cc2)c1=O,inactive,5.4,> 128,1.3,0.67,21.6,5.8,1,,,
,Cc1ccc(NC(=O)c2c(O)n(-c3ccc(Cl)c(Cl)c3)n(-c3ccc(Cl)c(Cl)c3)c2=O)cc1,inactive,16,> 128,0.25,< 0.12,> 128,4.8,4,,,
>128,COc1ccc(NC(=O)c2c(O)n(-c3ccc(Cl)cc3)n(-c3ccc(Cl)cc3)c2=O)cc1,inactive,,,,,,16,,,,
,CCCCOc1ccc(C(=O)c2c(O)n(-c3ccc(Cl)cc3)n(-c3ccc(Cl)cc3)c2=O)cc1,inactive,1.6,> 128,0.39,0.39,> 100,4.5,7.3,,,
2,O=C(Nc1ccc(Cl)cc1)c1c(O)n(-c2ccc(Cl)cc2)n(-c2ccc(Cl)cc2)c1=O,inactive,,,,,,13.7,42.2,,,
,O=C(c1ccc(OC(F)(F)F)cc1)c1c(O)n(-c2ccc(Cl)cc2)n(-c2ccc(Cl)cc2)c1=O,inactive,12.7,> 128,0.79,0.79,25.4,5.4,2,,,
,O=C1C(=C(O)c2ccc(Cl)c(Cl)c2)C(=O)N(c2ccc(Cl)cc2)N1c1ccc(Cl)cc1,inactive,6.2,> 128,0.77,0.39,49,13,,,,
,O=C(Nc1ccc(C(F)(F)F)cc1)c1c(O)n(-c2cccc(Cl)c2)n(-c2cccc(Cl)c2)c1=O,inactive,0.5,> 128,< 0.12,< 0.12,64,8.7,2.2,,,
,O=C(Nc1ccc(Cl)c(Cl)c1)c1c(O)n(-c2ccc(Cl)c(Cl)c2)n(-c2ccc(Cl)c(Cl)c2)c1=O,inactive,64,> 128,0.5,0.5,> 128,4.8,,,,
,O=C(Nc1ccc(Cl)cc1)c1c(O)n(-c2cccc(Cl)c2)n(-c2cccc(Cl)c2)c1=O,inactive,0.5,> 128,0.25,< 0.12,> 128,8.6,3,,,

SMILES,MIC [6] [mg/L],Activity [1],"MIC [2, 9] [mg/L]",MIC [3] [mg/L],"MIC [4, 10] [mg/L]","MIC [5, 11] [mg/L]","MIC [6, 12] [mg/L]",IC50 [7] [µM],IC50 [8] [µM],MIC [2] [mg/L],MIC [4] [mg/L],MIC [5] [mg/L]
O=C(c1ccc(Cl)cc1)c1c(O)n(-c2ccc(Cl)cc2)n(-c2ccc(Cl)cc2)c1=O,23,inactive,,> 128,,,,11,,5.7,1.4,0.72
COc1ccc(C(=O)c2c(O)n(-c3ccc(Cl)cc3)n(-c3ccc(Cl)cc3)c2=O)cc1,23,inactive,11.3,> 128,,,,10,,,5.7,2.8
